An excerpt weighted towards active compounds, which were near 1.5% of everything screened.
Platelet DG rel – inhibitors of platelet dense granule secretion, primary screen, cell-based, MLPCN, human platelets | AID 1663, 2009 | human platelet-rich plasma, SFLLRN dense granule ATP release, luminescence | inhibition, %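 (compounds screened at 7.5 µM in platelet-rich plasma)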 | 300,000 compounds, 0.22% hits;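 active means mean replicate score, as percent of positive control, at or above 50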
H9c2 TAG inh – inhibitors of triacylglycerol accumulation, primary screen, cell-based, uHTS, fluorescence, H9c2; H9c2 cells, Nile Red lipid (TAG) fluorescence; cells loaded with 200 µM oleic acid; inhibition, % at 12.5 µM; 230,000 compounds, 0.66% hits; AID 651582, 2012;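 active means pattern-corrected inhibition of lipid staining of at least 50% with the nuclear-stain viability signal not falling by more than 50%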;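 further: 0% = DMSO wells and 100% = triacsin C control wells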
STAT1 inh – STAT1 signaling inhibitors, primary screen, cell-based, HTS, luciferase reporter. NIH 3T3 STAT1-luciferase reporter, IFN-gamma, luminescence. inhibition, % at 5.5 µM. 200,000 compounds, 0.35% hits;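 active means inhibition above a set limit, the mean inhibition across all tested compounds plus 3 SD, cut at about 34% in these data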;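 further: 0% = IFN-gamma with DMSO and 100% = IFN-gamma with 300 µM nifuroxazide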
STAT3 inh-1 – IL-6 driven STAT3 reporter inhibitors, primary screen, U3A cells, luciferase, luminescence, MLSCN library; 190,000 compounds, 0.89% hits; inhibition, % at 5.5 µM; IL-6 STAT3-luciferase reporter; host cell line lacks STAT1;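 active means inhibition above the mean inhibition across all screened compounds plus 3 SD, cut at about 44% in these data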;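 further: 0% = DMSO only wells and 100% = 100 µM nifuroxazide control wells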
Lipid droplet – inhibitors of hepatocyte lipid droplet formation, primary screen, imaging, high-throughput imaging, BODIPY stain; AML12 mouse hepatocytes, oleate lipid droplets; inhibition, % at 6.5 µM; 240,000 compounds, 0.4% hits; AID 1656, 2009;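 active means lipid droplet intensity inhibited by at least 50%, with more than 500 cells counted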
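Test system: AML12 mouse liver cells; schedule: overnight exposure; technique: high-content imaging of BODIPY-stained droplets and DAPI nuclei; read-out: % inhibition of corrected integrated BODIPY droplet signal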
PPC-1+TRAIL kill – compounds killing PPC-1 cancer cells with TRAIL present, primary screen, TRAIL potentiator project, ATPLite luminescence, uHTS; PPC-1 cells + TRAIL, ATPLite viability luminescence; cell killing (% activity), % at 4 µM or 5 µM; 220,000 compounds, 0.41% hits;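 active means cell killing above 50% in the first pass at 4 µM, then a duplicate retest at 5 µM averaging 50% or more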;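 further: plate controls were cells with TRAIL plus DMSO for no effect and medium-only wells lacking cells for full effect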
STAT3 inh-2 – STAT3 reporter inhibitors, retest of hits, confirmation, U3A cells, luciferase, luminescence; 1,200 compounds, 45% hits; inhibition, % at 5.7 µM; IL-6 STAT3 luciferase reporter; cell line lacks STAT1; shares compounds with STAT3 inh-1;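 active means inhibition above the hit cutoff computed for the primary STAT3 screen, cut at about 44% in these data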;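 further: 0% = IL-6 plus DMSO and 100% = IL-6 plus nifuroxazide control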
NFkB inh STAT3ct – NF-kB reporter inhibitors in human cells, confirmation, counter-screen for STAT3 inhibitor project, cell-based, HEK293T, luciferase, TNF-alpha stimulus; shares compounds with STAT3 inh-1; TNF-alpha induced; inhibition, % at 5.7 µM; 1,200 compounds, 36% hits; AID 1308, 2008;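 active means inhibition above the mean of solvent-only control wells plus 3 SD, cutoff set per campaign, cut at about 13% in these data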;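 further: 0% = TNF-alpha with DMSO and 100% = TNF-alpha with MG high control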
STAT1 inh 2 – STAT1 reporter inhibitors, IFN-gamma induced, confirmation, counter-screen for STAT3 inhibitor project, cell-based, NIH 3T3, luciferase luminescence; shares compounds with STAT3 inh-1; NIH 3T3 STAT1-luciferase reporter; 1,200 compounds, 27% hits; inhibition, % at 5.7 µM; AID 1317, 2008;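 active means inhibition above the mean plus 3 SD of solvent-only control wells, limit set per screening run, cut at about 16% in these data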;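 further: 0% = DMSO with IFN-gamma and 100% = nifuroxazide control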
* marks the source's active call; other numbers are inactive results; ? = inconclusive; nt = no result given.

SMILES	Platelet DG rel	H9c2 TAG inh	STAT1 inh	STAT3 inh-1	Lipid droplet	PPC-1+TRAIL kill	others
O=C(COc1ccc(Br)cc1)N1CCN(c2ncccn2)CC1	nt	-2	nt	nt	nt	nt
CN(C)c1ccc(NC(=O)c2cnsn2)cc1	4	5	19	50*	3	32	STAT3 inh-2=16;NFkB inh STAT3ct=-14;STAT1 inh 2=-36
COCCNc1nc(Nc2ccc(C#N)cc2)c2sccc2n1	nt	17	nt	nt	nt	nt
Cc1cc(OCC(=O)Nc2ccncc2)ccc1Br	-1	-25	1	57*	nt	18	STAT3 inh-2=52*;NFkB inh STAT3ct=-4;STAT1 inh 2=0
COc1ccc(CC(=O)Nc2cccc(-c3nnc(-c4cccc(C)c4)o3)c2)cc1OC	8	nt	7	44*	-24	26	STAT3 inh-2=62*;NFkB inh STAT3ct=12;STAT1 inh 2=-3
C[C@H](CO)N1C[C@H](C)[C@@H](CN(C)S(=O)(=O)c2cccc(C#N)c2)OCc2cn(nn2)CCCC1=O	nt	-10	nt	nt	nt	nt
O=C1C(C=Nc2ccc(F)cc2)=C(O)c2ccccc21	33	12	-51	51*	4	22	STAT3 inh-2=-31;NFkB inh STAT3ct=-57;STAT1 inh 2=-213
COC(=O)c1cn[nH]c1NC(=S)Nc1ccc(Cl)c(Cl)c1	-1	nt	-49	28	17	17
CCN(CC)CCN1CCN(c2cncc(-c3ccc4ccccc4c3)n2)CC1	nt	1	nt	nt	nt	nt
O=C(CN1CCCC1)Nc1ccc(-c2nc3cc(NC(=O)CN4CCCC4)ccc3o2)cc1	8	52*	-22	-58	0	40
O=C(CN1C(=O)c2ccccc2S1(=O)=O)c1ccccc1Cl	-5	3	nt	nt	-1	nt
Nc1cc(Br)cc2c1[nH]c(=O)c1ccccc12	nt	-8	nt	nt	nt	nt
CCN(CC)S(=O)(=O)c1ccc(C(=O)Nc2ccc(Cc3ccncc3)cc2)cc1	0	-24	22	64*	4	8	STAT3 inh-2=61*;NFkB inh STAT3ct=16*;STAT1 inh 2=16*
Cc1nc(NC(C)c2ccccc2)c2oc3ccccc3c2n1 (stereo unspecified)	1	-34	24	46*	nt	5	STAT3 inh-2=29;NFkB inh STAT3ct=-2;STAT1 inh 2=12
CC1(C)CC2CC(C)(CN2S(=O)(=O)c2ccc(C(=O)Nc3ccc(Cl)c(S(=O)(=O)N4CCOCC4)c3)cc2)C1 (stereo unspecified)	-6	nt	8	45*	nt	25	STAT3 inh-2=50*;NFkB inh STAT3ct=22*;STAT1 inh 2=7
CC(C)CN1C(=O)C(=O)N(CC(=O)NCCCc2ccccc2)C1=O	nt	-13	nt	nt	nt	nt
COc1ccc(Nc2nc(-c3c(C)nc4ncccn34)cs2)cc1	nt	nt	29	13	?	nt
NC(=O)CSc1nnc(-c2ccc3c(c2)OCO3)o1	-6	nt	-14	9	-9	6
CCN(CC)C(=O)C1=C(C)N(Cc2ccc(C(C)(C)C)cc2)C(=O)C(CC(=O)NCC2CCCCC2)C1 (stereo unspecified)	nt	5	nt	nt	nt	nt
C=CC[n+]1c(/C=C2\C=Cc3cc(C)ccc3N2CC)ccc2ccccc21	5	-6	20	88*	-76	43	STAT3 inh-2=88*;NFkB inh STAT3ct=50*;STAT1 inh 2=26*
N#Cc1c(-c2ccc(Cl)cc2)n(O)c2ccccc12	nt	-36	nt	nt	nt	nt
O=C(NC(=S)Nc1ccc2c(c1)OCCO2)c1ccccc1F	1	-10	-58	8	7	10
Cc1ccc(OCC(=O)c2cc(C)c(C)cc2C)c([N+](=O)[O-])n1	2	17	-3	-10	-2	21
COc1ccc(CCNC(=O)c2ccc3ccccc3n2)cc1OC	6	-3	3	-5	2	8
Brc1ccc(/C=N/Nc2ccc3ccccc3n2)cc1	-1	nt	-28	2	nt	23
SMILES	Platelet DG rel	H9c2 TAG inh	STAT1 inh	STAT3 inh-1	Lipid droplet	PPC-1+TRAIL kill	others
CCN1CCN(S(=O)(=O)c2cc(OCC(=O)NC3CCCCC3)c(C)cc2Cl)CC1	3	10	21	77*	-16	3	STAT3 inh-2=57*;NFkB inh STAT3ct=19*;STAT1 inh 2=8
O=c1[nH]c(CSc2ccccn2)nc2c1oc1ccccc12	4	-4	18	71*	1	31	STAT3 inh-2=18;NFkB inh STAT3ct=-8;STAT1 inh 2=-62
O=C(CCCOc1ccccc1)N1CCCCC1	4	-35	-1	48*	nt	-12	STAT3 inh-2=7;NFkB inh STAT3ct=-8;STAT1 inh 2=-74
COc1cc(OC)cc(-c2cc3nc(C)c(CCC(=O)O)c(C)n3n2)c1	nt	6	53*	88*	nt	-8
O=C(CCCOc1ccc(Cl)cc1)N1CCCCC1	-11	nt	-11	2	0	39
CCc1ccc2c(c1)NC(=O)C2(C)Cc1ccccc1OC (stereo unspecified)	nt	-6	nt	nt	nt	nt
C=CCn1c(C)cc(C(=O)COC(=O)CNC(=O)c2ccccc2)c1C	-10	nt	31	46*	nt	1	STAT3 inh-2=-26;NFkB inh STAT3ct=0;STAT1 inh 2=-68
CC1C/C(=C/c2ccccn2)C(=O)/C(=C/c2ccccn2)C1 (stereo unspecified)	-8	78	-142	56*	?	23	STAT3 inh-2=36;NFkB inh STAT3ct=-19;STAT1 inh 2=-45
CCOC(=O)Nc1nc2ccc(Cn3cccc3)cc2[nH]1	nt	45	nt	nt	nt	nt
CC(=O)/C(N=Nc1ccc2c(c1)OCCO2)=C(\C)O	14	-1	19	68*	6	5	STAT3 inh-2=-6;NFkB inh STAT3ct=-10;STAT1 inh 2=-92
CCC(=O)c1ccc(OCC(=O)OCC(=O)Nc2cccc(S(=O)(=O)N3CCCC3)c2)cc1	nt	0	nt	nt	nt	nt
Cc1ccc(C(=O)COC(=O)c2cccs2)cc1	15	-7	25	47*	-4	15	STAT3 inh-2=6;NFkB inh STAT3ct=-23;STAT1 inh 2=-66
Cc1cc(N2CCN(c3nc4ccccc4s3)CC2)n2ncnc2n1	-6	nt	28	83*	nt	-2	STAT3 inh-2=73*;NFkB inh STAT3ct=25*;STAT1 inh 2=30*
COc1ccc(-c2nsc3c(N4CCCC4)ncnc23)cc1	11	-12	-26	53*	nt	5	STAT3 inh-2=26;NFkB inh STAT3ct=5;STAT1 inh 2=-74
Cc1cccc(N(C)c2cc(-c3ccc(F)cc3)nc3ccnn23)c1	nt	12	nt	nt	nt	nt
COc1ccc(-n2c(-c3ccc(Cl)cc3)c[n+]3c2CCc2ccccc2-3)cc1	-5	-24	23	63*	-45	-3	STAT3 inh-2=50*;NFkB inh STAT3ct=0;STAT1 inh 2=20*
Cc1ccc2nc(-c3cccc(N)c3)[nH]c2c1	20	9	7	66*	-13	43	STAT3 inh-2=27;NFkB inh STAT3ct=-10;STAT1 inh 2=-90
COc1ccc(CC(=O)Nc2cccc(-c3nnc(-c4ccc(C)cc4)o3)c2)cc1OC	-9	nt	-5	18	7	16

High-throughput results (PubChem)
